Assay results reported in publication PMC3908450 (Biological chemistry, 2011).
Like-named read-outs stand apart in the source and are kept apart here. Marks after values point to notes of the source that are not given here.

What was measured:
mutant ataxin-3 protein [1] = assay: Inhibition of mutant ATX3 protein expression in patient fibroblasts GM06151; type: cell-based, human; settings: PNA conjugates
Procedure, shortened: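 GM06151 fibroblasts (CAG 74 mutant/24 wild-type repeats) in MEM with 10% heat-inactivated FBS and 0.5% NEAA, 37 °C, 5% CO2, plated two days before dosing. Conjugate stocks heated 65 °C for 5 min, diluted in OptiMEM and added; medium replaced at 24 h; harvest typically day 4. 7.5% SDS-PAGE resolved mutant and wild-type ATX3 bands for western blotting, with β-actin also probed. Inhibition relative to control was fitted per replicate to get separate mutant and wild-type IC50s.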

mutant ataxin-3 protein [2] = settings: PNA conjugate; GM06151 fibroblasts; ref Hue et al., 2009a; cited from earlier work

Row | Substance | Selectivity (wt IC50 versus mut IC50) (mutant ataxin-3 protein [1]) [fold] | Selectivity (wt IC50 versus mut IC50) (mutant ataxin-3 protein [2])
1 | R8-GCTGCTGCTGCTGCTGCTG-K [REP19NR] | 2.7 | 
2 | K-GCTGCTGCTGCTG-K6 [REP13K6] | 5.0 | 
3 | K-GCTGCTGCTGCTG-K8 [REP13] | 2.2 | 
4 | K-GCTGCTGCTGCTGCTGCTG-K8 [REP19] |  | 2.7 ^‡ fold
5 | K-GCTGCTGCTGCTGCTGCTG-Spacer-K8 [REP19S] | 1.7 | 
6 | K-GCTGCTGCTGCTG-K4 [REP13K4] | 2.3 | 
7 | K-GCTGCTGCTGCTGCTGCTG-(Kpeptoid)8 [REP19P] | >2.2 | 
8 | K8-GCTGCTGCTGCTG-K8 [REP13KK] | 1.8 | 
9 | K-GCTGCTG-K8 [REP7] | 3.6 | 
10 | K-GCTGCTGCT-K8 [REP9] | 3.0 | 
11 | K8-GCTGCTGCTGCTGCTGCTG-K [REP19NK] | 3.4 | 
12 | K8-GCTGCTG-K [REP7NK] | >1.7 | 
13 | K-GCTGCTGCTGCTGCTGCTG-R8 [REP19R] | 1.6 | 
14 | K-GCTGCTGCTGCTGCTG-K8 [REP16] | 2.4 | 
15 | K-GCTGCTGCTGC-K8 [REP11] | 3.4 | 
